Assay results reported in ChEMBL document CHEMBL1123901, “Inhibition of delayed hypersensitivity reactions by cinnamyl 1-thioglycosides” (J Med Chem, 1987).
pIC50: −log10 of the molar value.

Experiments:
Type in all cases: functional
Cavia porcellus [1] = organism: Cavia porcellus; assay: Effect on guinea pig T cell proliferation was tested by measuring the incorporation of [3H]thymidine uptake at the concentration of 250 uM
Method in brief: (§1)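 Strain 2 female guinea pigs were immunized with 100 μg OVA in CFA split over the footpads. At day 14 they received mineral oil ip, and the exudate was collected 4 days later. T cells were enriched on nylon wool. 2×10^5 cells per well were cultured with 10% irradiated (2100 rads) exudate cells, OVA (10 μg/mL) and compound, for 72 h at 37 °C in 5% CO2. [3H]thymidine (1 μCi) was added 18-24 h before harvest. Triplicate wells; mean Δcpm ± SD.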

Cavia porcellus [2] = organism: Cavia porcellus; assay: Effect on guinea pig T cell proliferation was tested by measuring the incorporation of [3H]thymidine uptake at the concentration of 750 uM; method in brief: as §1
Cavia porcellus [3] = organism: Cavia porcellus; assay: Effect on guinea pig T cell proliferation was tested by measuring the incorporation of [3H]-thymidine uptake at the concentration of 100 uM; method in brief: as §1
Cavia porcellus [4] = organism: Cavia porcellus; assay: Effect on guinea pig T cell proliferation was tested by measuring the incorporation of [3H]thymidine uptake at the concentration of 10 uM; method in brief: as §1
Cavia porcellus [5] = organism: Cavia porcellus; assay: Effect on guinea pig T cell proliferation was tested by measuring the incorporation of [3H]thymidine uptake at the concentration of 500 uM; method in brief: as §1
Cavia porcellus [6] = organism: Cavia porcellus; assay: Effect on guinea pig T cell proliferation was tested by measuring the incorporation of [3H]thymidine uptake at the concentration of 1000 uM; method in brief: as §1
Cavia porcellus [7] = organism: Cavia porcellus; assay: Effect on guinea pig T cell proliferation was tested by measuring the incorporation of [3H]-thymidine uptake at the concentration of 0 uM; method in brief: as §1
Mus musculus [8] = assay: Compound was administered orally to mice before increase in foot-pad thickness at a dose of 3 mg/kg; conditions: route oral
Method in brief: (§2)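 DTH in A/J female mice (20-23 g): cyclophosphamide 200 mg/kg sc, then iv sensitization with 10^8 washed SRBC 3 days later. On day 6 after sensitization, one hind footpad challenged with 10^8 SRBC in 20 μL, the other given saline. Dosing ip or po to overnight-fasted mice 20 min before challenge. Swelling read at 24 and 48 h as antigen minus saline footpad (mm × 10), by constant-pressure caliper.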

Cavia porcellus [9] = organism: Cavia porcellus; assay: [3H]thymidine uptake was determined by liquid scintillation spectroscopy in 3 treated Macrophages plus OVA (10 ug/mL)
Method in brief: (§3)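 Guinea pig PELs and irradiated (2100 rads) exudate macrophages were each preincubated with compound (1 mM or 500 μM, depending on agent) for 18 h at 37 °C, then washed. Macrophages were pulsed with OVA 100 μg/mL for 1 h at 37 °C and washed. Cells were viability-adjusted by trypan blue and mixed, with or without OVA 10 μg/mL. Culture ran 72 h at 37 °C with [3H]thymidine read by scintillation, as mean Δcpm × 10^-3.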

Cavia porcellus [10] = organism: Cavia porcellus; assay: [3H]-Thymidine uptake was determined by liquid scintillation spectroscopy in OVA pulsed compound 2 pretreated Macrophages pretreated with 500 uM 2 at 37 degree C for 18 h; method in brief: as §3
Cavia porcellus [11] = organism: Cavia porcellus; assay: [3H]thymidine uptake was determined by liquid scintillation spectroscopy in Macrophages; method in brief: as §3
Mus musculus [12] = assay: Percent reduction in mice after intraperitoneal administration of 30 mg/kg; method in brief: as §2
Mus musculus [13] = assay: Compound was administered intraperitoneally to mice before increase in foot-pad thickness at a dose of 10 mg/kg; conditions: route intraperitoneal; method in brief: as §2
Mus musculus [14] = assay: Compound was administered intraperitoneally to mice before increase in foot-pad thickness at a dose of 3 mg/kg; conditions: route intraperitoneal; method in brief: as §2
Mus musculus [15] = assay: Compound was administered intraperitoneally to mice before increase in foot-pad thickness at a dose of 30 mg/kg; conditions: route intraperitoneal; method in brief: as §2
Cavia porcellus [16] = organism: Cavia porcellus; assay: [3H]thymidine uptake was determined by liquid scintillation spectroscopy in Macrophages pretreated with 500 uM 2 at 37 degree C for 18 h; method in brief: as §3
Mus musculus [17] = assay: Percent reduction in mice after oral administration 10 mg/kg; method in brief: as §2
Mus musculus [18] = assay: Percent reduction in mice after oral administration 3 mg/kg; method in brief: as §2
Cavia porcellus [19] = organism: Cavia porcellus; assay: [3H]thymidine uptake was determined by liquid scintillation spectroscopy in OVA pulsed Macrophages pretreated with 500 uM 2 at 37 degree C for 18 h; method in brief: as §3
Cavia porcellus [20] = organism: Cavia porcellus; assay: [3H]-Thymidine uptake was determined by liquid scintillation spectroscopy in compound 2 pretreated Macrophages plus OVA (ug/mL) pretreated with 500 uM 2 at 37 degree C for 18 h; method in brief: as §3
Cavia porcellus [21] = organism: Cavia porcellus; assay: [3H]thymidine uptake was determined by liquid scintillation spectroscopy in ovalbumin pulsed Macrophages
Method in brief: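 Pretreatment protocol. Strain 2 female guinea pigs immunized with OVA in CFA (100 μg OVA; 0.1 mL/foot); mineral oil given ip at day 14, peritoneal exudate collected 4 days later. Nylon-wool-enriched T cells (PELs) and irradiated (2100 rads) exudate macrophages each incubated with sugar derivative 18 h at 37 °C, then washed. Macrophages pulsed with OVA 100 μg/mL for 1 h at 37 °C and washed. Viability adjusted by trypan blue; populations mixed and cultured 72 h at 37 °C. [3H]thymidine (1 μCi) added 18-24 h before harvest; read by liquid scintillation as mean Δcpm ×10^-3.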

Cavia porcellus [22] = organism: Cavia porcellus; assay: [3H]-Thymidine uptake was determined by liquid scintillation spectroscopy in ovalbumin (OVA) pulsed compound 2 treated Macrophages; method in brief: as §3
Mus musculus [23] = assay: Percent reduction in mice after intraperitoneal administration 3 mg/kg; method in brief: as §2
Cavia porcellus [24] = organism: Cavia porcellus; assay: [3H]thymidine uptake was determined by liquid scintillation spectroscopy in compound 2 treated Macrophages; method in brief: as §3
Mus musculus [25] = assay: Percent reduction in mice after intraperitoneal administration 10 mg/kg; method in brief: as §2
Mus musculus [26] = assay: Percent reduction in mice after oral administration of 30 mg/kg; method in brief: as §2
Cavia porcellus [27] = organism: Cavia porcellus; assay: [3H]thymidine uptake was determined by liquid scintillation spectroscopy in compound 2 treated Macrophages pretreated with 500 uM 2 at 37 degree C for 18 h; method in brief: as §3
Mus musculus [28] = assay: Compound was administered orally to mice before increase in foot-pad thickness at a dose of 10 mg/kg; conditions: route oral; method in brief: as §2
Cavia porcellus [29] = organism: Cavia porcellus; assay: [3H]thymidine uptake was determined by liquid scintillation spectroscopy in compound 2 pretreated OVA pulsed Macrophages plus OVA (10 ug/mL); method in brief: as §3
Cavia porcellus [30] = organism: Cavia porcellus; assay: Inhibitory activity against [3H]thymidine uptake by cinnamyl 1-thioglycosides using guinea pig T cell proliferation assay
Cavia porcellus [31] = organism: Cavia porcellus; assay: [3H]thymidine uptake was determined by liquid scintillation spectroscopy in 2 pretreated OVA pulsed Macrophages plus OVA (10 ug/mL) pretreated with 500 uM 2 at 37 degree C for 18 h; method in brief: as §3
Mus musculus [32] = assay: Compound was administered orally to mice before increase in foot-pad thickness at a dose of 30 mg/kg; conditions: route oral; method in brief: as §2
Cavia porcellus [33] = organism: Cavia porcellus; assay: Inhibitory activity against [3H]thymidine uptake by cinnamyl 1-thioglycosides in guinea pig T cell proliferation; conditions: Cavia porcellus, T-cell, 72 h; method in brief: as §1

In the case of `CCCC(=O)NCC1OC(SC/C=C/c2ccccc2)C(O)C(O)C1O` (configuration not stated), the Activity (Cavia porcellus [1]) was 1.73 Δcpm x10e-3, the Activity (Cavia porcellus [2]) was 0 Δcpm x 10^-3 and the Activity (Cavia porcellus [3]) was 45 Δcpm x10e-3. For the same compound, the Activity (Cavia porcellus [4]) was 68.4 Δcpm x10e-3, the Activity (Cavia porcellus [5]) was 0 Δcpm x10e-3 and the Activity (Cavia porcellus [6]) was 0.07 Δcpm x10e-3. For the same compound, the Activity (Cavia porcellus [7]) was 85.8 Δcpm x10e-3.

For `OCC1OC(SC/C=C/c2ccccc2)C(O)C(O)C1O` (stereo in doubt; 2), the Activity (Mus musculus [8]) was 0.85 mm x10, the “Delta cpm x10e-3” value (Cavia porcellus [9]) was 14.5 and the “Delta cpm x10e-3” value (Cavia porcellus [10]) was 14.2. The “Delta cpm x10e-3” value (Cavia porcellus [11]) was 1.31, the Activity (Cavia porcellus [1]) was 17.6 Δcpm x10e-3 and the Reduction (Mus musculus [12]) was 63%. The Activity (Mus musculus [13]) was 2.46 mm x10, the Activity (Mus musculus [14]) was 7.3 mm x10 and the Activity (Mus musculus [15]) was 2.07 mm x10. The Activity (Cavia porcellus [2]) was 0 Δcpm x 10^-3, the “Delta cpm x10e-3” value (Cavia porcellus [16]) was 1.16 and the Activity (Cavia porcellus [3]) was 63.6 Δcpm x10e-3. For the same compound, the Reduction (Mus musculus [17]) was 30%, the Reduction (Mus musculus [18]) was 27% and the Activity (Cavia porcellus [4]) was 95.9 Δcpm x10e-3. The “Delta cpm x10e-3” value (Cavia porcellus [19]) was 30.35, the “Delta cpm x10e-3” value (Cavia porcellus [20]) was 8.7 and the “Delta cpm x10e-3” value (Cavia porcellus [21]) was 41.36. The Delta cpm x10e-3 (Cavia porcellus [22]) was 27.8, the Reduction (Mus musculus [23]) was 0% and the Activity (Cavia porcellus [5]) was 0.04 Δcpm x10e-3. The “Delta cpm x10e-3” value (Cavia porcellus [24]) was 1.89, the Reduction (Mus musculus [25]) was 56% and the Reduction (Mus musculus [26]) was 30%. The “Delta cpm x10e-3” value (Cavia porcellus [27]) was 1.07, the Activity (Cavia porcellus [6]) was 0.18 Δcpm x10e-3 and the Activity (Mus musculus [28]) was 0.82 mm x10. The Activity (Cavia porcellus [7]) was 82.4 Δcpm x10e-3, the “Delta cpm x10e-3” value (Cavia porcellus [29]) was 18.94 and the pIC50 (Cavia porcellus [30]) was 3.70. The “Delta cpm x10e-3” value (Cavia porcellus [31]) was 12.06 and the Activity (Mus musculus [32]) was 0.82 mm x10.

With `OCC1OC(SC/C=C/c2ccccc2)C(O)C(O)C1O` (stereo in doubt; 3) the Activity (Cavia porcellus [1]) was 67.8 Δcpm x10e-3, the Activity (Cavia porcellus [2]) was 38.4 Δcpm x 10^-3 and the Activity (Cavia porcellus [3]) was 66.7 Δcpm x10e-3. The Activity (Cavia porcellus [4]) was 75.3 Δcpm x10e-3, the Activity (Cavia porcellus [5]) was 62.7 Δcpm x10e-3 and the Activity (Cavia porcellus [6]) was 42 Δcpm x10e-3. The Activity (Cavia porcellus [7]) was 80.3 Δcpm x10e-3 and the pIC50 (Cavia porcellus [33]) was 3.06.
